This note sets out measurements from ChEMBL document CHEMBL3232797, “Targeting Staphylococcus aureus quorum sensing with nonpeptidic small molecule inhibitors” (J Med Chem, 2014).

Series [1] has as its system Staphylococcus aureus. Briefly: Inhibition of AIP-1-induced AgrC-I activation in Staphylococcus aureus RN6390B up to 100 uM after 55 mins by beta-lactamase reporter assay. The method, boiled down:
(§1)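 The reporter strain was S. aureus RN6390B (pRN6683) carrying agrP3::blaZ. It was grown overnight at 37 °C in CYGP with 5 μg/mL chloramphenicol, diluted 1/100, and grown to OD600 ≈ 0.4. Cells were exposed to AIP-1 (0.01 nM–10 μM) plus compound (0–100 μM) for 55 min at 37 °C, quenched with sodium azide, and read as β-lactamase activity by nitrocefin. Triplicates were run on ≥2 occasions, with IC50 fitted.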
A general note: In a reporter assay the amount or activity of a reporter protein is the signal.

Series [2] concerns Staphylococcus aureus. Briefly: Antimicrobial activity against Staphylococcus aureus RN6390B assessed as growth inhibition up to 100 uM after 18 hrs by spectrophotometry. It is filed as functional, organism-based. An outline of the steps: (§2)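 Staphylococci were grown at 37 °C with shaking in LB, Mueller–Hinton or CYGP broth, with or without test compound. Growth curves were followed as OD600 over 18 h.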

Series [3] in a line: Inhibition of AIP-1-induced AgrC-I activation in Staphylococcus aureus RN6390B after 55 mins by beta-lactamase reporter assay. An outline of the steps: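 agrP3::blaZ reporter strain RN6390B (pRN6683) grown overnight at 37 °C in CYGP with 5 μg/mL chloramphenicol, diluted 1/100, grown with shaking to OD600 ≈ 0.4. Incubated with AIP-1 (0.01 nM to 10 μM) plus compounds (0–100 μM) for 55 min at 37 °C; quenched with sodium azide; β-lactamase read with nitrocefin. Triplicate, ≥2 independent occasions; IC50 fitted.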

The subject of series [4] is Staphylococcus aureus. The experiment in a line: Antimicrobial activity against Staphylococcus aureus USA300 assessed as growth inhibition at 100 uM after 18 hrs by spectrophotometry. The class given is functional, organism-based. The method, boiled down: as §2
Series [5] relates to Staphylococcus aureus. Briefly: Antimicrobial activity against Staphylococcus aureus RN6390B assessed as growth inhibition after 18 hrs by spectrophotometry. It is filed as functional.
The test system of series [6] is Staphylococcus aureus. The experiment in a line: Noncompetitive inhibition of AgrC-I in AIP-1-induced Staphylococcus aureus RN6390B at 5 to 25 uM after 55 mins by kinetic study. The method, boiled down:
as §1

Series [7] can be described thus: Iron-chelating activity at 50 uM by Chrome Azurol S […] assay. It is filed as physicochemical. The method, boiled down: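 Chrome azurol S (CAS) assay with compounds at 50 μM. Desferrioxamine (10 μM) served as positive control and MeCN as solvent control.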
Series [8] concerns Staphylococcus aureus. The experiment in a line: Noncompetitive inhibition of AgrC-I in AIP-1-induced Staphylococcus aureus RN6390B at 25 to 100 uM after 55 mins by kinetic study. The method, boiled down: as §1
Series [9] relates to Staphylococcus aureus. Briefly: Inhibition of Staphylococcus aureus adherence to human nasal squamous epithelial cells at 10 uM after 1 hr. It is filed as functional, organism-based. Particulars: Epithelial cell. The method, boiled down: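 Desquamated human nasal squamous epithelial cells, untreated or compound-treated, were incubated with S. aureus. Bound bacteria were counted per 100 nasal cells, as the mean of three experiments run in duplicate.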

For series [10], the system named is Staphylococcus aureus. The experiment in a line: Noncompetitive inhibition of AgrC-I in AIP-1-induced Staphylococcus aureus RN6390B assessed as reduction in maximum level of activation at 25 to 100 uM after 55 mins by kinetic study relative to control. An outline of the steps:
as §1

The subject of series [11] is Staphylococcus aureus. The experiment in a line: Antimicrobial activity against Staphylococcus aureus Newman in NMRI mouse septic arthritis model. The class given is functional, organism-based. The method, boiled down: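 Mice were given test agent at 10 mg/kg body weight or PBS (control) and then challenged with S. aureus. Arthritis frequency and arthritic index were scored over a 10 day period.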

In brackets after ≈: the same amount, converted by molar mass. Activity calls are given as the source filed them. No cut-off for these calls is given here.

For `CCCCCCCCCC(=O)CC(=O)N[C@@H](CCO)C(=O)O`, the inhibition result in series [1] is “inactive”. For the same compound, in series [2], the “growth inhibition (GI)” value is “inactive”.

What is called IC50 is the point on the concentration scale where inhibition reaches its midpoint. Low values mean greater potency, high ones weaker potency. For the compound `CCCCCCC/C(O)=C1/C(=O)N[C@@H](CCO)C1=O`, in series [3], half-maximal inhibition (IC50) was put at 42 µM. In addition, the “growth inhibition (GI)” value in series [4] and in series [2] was “inactive” each time.

For the compound `CCCCCCCCCC(=O)CC(=O)O[C@H]1CCOC1=O`, the inhibition entry in series [1] is “inactive”. The “growth inhibition (GI)” value in series [2] was “inactive”.

For the compound `O=C1N[C@@H](CCO)C(=O)/C1=C(/O)CCCC1CCCCC1`, the inhibition result in series [1] is “inactive”. Also, in series [2], the “growth inhibition (GI)” value was “inactive”.

`CCCCCC/C=C\CCCC(=O)C1=C(O)COC1=O` registered an IC50 in series [3] of 88 µM. In addition, in series [2], the “growth inhibition (GI)” value is “inactive”.

Regarding `CCCCCCCCNC(=O)CC(=O)N[C@H]1CCOC1=O`, the inhibition result in series [1] was “inactive”. Moreover, the “growth inhibition (GI)” value in [2] is “inactive”.

`O=C1N[C@@H](CCO)C(=O)/C1=C(/O)Cc1ccc([N+](=O)[O-])cc1`: in series [1], the inhibition entry is “inactive”. Also, the “growth inhibition (GI)” value in series [2] is “inactive”.

For the compound `O=C(Cc1ccc(Br)cc1)C1=C(O)COC1=O`, in series [1], the inhibition entry is “inactive”. Besides, in series [2], the “growth inhibition (GI)” value was “inactive”.

Take `O=C(Cc1ccc([N+](=O)[O-])cc1)C1=C(O)COC1=O`: the inhibition result in series [1] was “inactive”. Besides, the “growth inhibition (GI)” value in [2] was “inactive”.

With `CCC/C(O)=C1/C(=O)N[C@@H](CCO)C1=O`, the inhibition entry in series [1] was “inactive”. For the same compound, the “growth inhibition (GI)” value in [2] was “inactive”.

With `O=C(CCCc1ccccc1)CC(=O)N[C@H]1CCOC1=O`, the inhibition entry in series [1] was “inactive”. In series [2], the “growth inhibition (GI)” value was “inactive”.

In the case of `CCCCCCCCCC(=O)CC(=O)C1=C(O)COC1=O`, the inhibition entry in series [1] was “inactive”. The “growth inhibition (GI)” value in series [2] is “inactive”.

One may read the MIC as the lowest concentration found to suppress growth. `CCCCCCCCC/C(O)=C1\C(=O)CNC1=O` returned an IC50 in series [3] of 30 µM. Also, the MIC in series [5] worked out at 100 µM (≈ 25.3 µg/mL).

As to `O=C(COc1ccc(Br)cc1)C1=C(O)COC1=O`, the inhibition result in series [1] was “inactive”. The “growth inhibition (GI)” value in [2] was “inactive”.

As to `CCCCC/C=C/CCC(=O)C1=C(O)COC1=O`, the IC50 in series [3] came out at 22 µM. Also, the MIC in [5] was 50 µM (≈ 12.6 µg/mL).

As for `CCCCCCCCCC(=O)CC(=O)N[C@@H]1CCOC1=O`, the IC50 in [3] was determined as 37 µM. In addition, in [5], the MIC is 100 µM (≈ 29.7 µg/mL).

In the case of `CCCCCCCCCCCC(=O)C1=C(O)COC1=O`, it took 6 µM to reach half-maximal inhibition in [3] (IC50). In series [6], the inhibition result is “Active”. Further, the MIC in [5] amounted to 25 µM (≈ 7.06 µg/mL). Further, the Activity entry in series [7] is “Not Active”.

With `CCCCCCCCC/C(O)=C1/C(=O)N[C@@H](C)C1=O`, the IC50 in series [3] is 20 µM. The MIC in [5] worked out at 100 µM (≈ 26.7 µg/mL).

For `CCCCCCCCN(C)C(=O)CC(=O)N[C@H]1CCOC1=O`, the inhibition result in series [1] is “inactive”. Besides, the “growth inhibition (GI)” value in [2] is “inactive”.

Compound `CCCCCCCCCC/C(O)=C1/C(=O)N[C@@H](CCO)C1=O` yielded an IC50 in series [3] of 10 µM. Also, the MIC in series [5] was determined as 50 µM (≈ 15.6 µg/mL).

Regarding `CCCCCCCCCC(=O)CC(=O)N[C@H]1CCOC1=O`, the inhibition result in series [8] is “Active”. Moreover, in series [3], half-maximal inhibition (IC50) was put at 22 µM.

In the case of `CCCCCC(=O)C1=C(O)COC1=O`, the “growth inhibition (GI)” value in series [2] was “inactive”. In addition, the Activity result in [7] is listed as “Not Active”.

For the compound `CCCCCCCCCC(=O)CC(=O)N[C@H]1CC(=O)NC1=O`, the inhibition result in series [1] was “inactive”. Besides, the “growth inhibition (GI)” value in series [2] is “inactive”.

`CCCCCCCCCCCCC/C(O)=C1/C(=O)N[C@@H](CCO)C1=O` showed an IC50 in [3] of 14 µM. For the same compound, the MIC in [5] came to 12.5 µM (≈ 4.42 µg/mL).

In turn, `CCCCCCCCC/C(O)=C1/C(=O)N[C@@H](CCO)C1=O` returned an IC50 in [3] of 42 µM. In addition, in series [9], the inhibition entry was “Active”. Moreover, in [10], the fold change (FC) is 10. Also, in series [5], the MIC came to 100 µM (≈ 29.7 µg/mL). Also, the result in series [7] was Active. Besides, the outcome in [11] was inactive.

`CCCCCCCCCCC/C(O)=C1/C(=O)N[C@@H](CCO)C1=O`: the IC50 in [3] was 13 µM. In addition, the MIC in series [5] turned out to be 25 µM (≈ 8.14 µg/mL).

On to `CCCCCCCCC/C(O)=C1/C(=O)N[C@H](CCO)C1=O`, for which inhibition in series [3] was half-maximal at 28 µM (IC50). The “growth inhibition (GI)” value in series [2] is “inactive”.

Regarding `CCCCCCCCCC(O)CC(=O)N[C@H]1CCOC1=O` (stereo not given in full), in series [1], the inhibition entry is “inactive”. Besides, the “growth inhibition (GI)” value in [2] was “inactive”.

Turning to `CC(C)CCCCCCC(=O)C1=C(O)COC1=O`, the inhibition entry in series [1] was “inactive”. Moreover, in [2], the “growth inhibition (GI)” value was “inactive”.

Regarding `CCCCCCCCCC(=O)CC(=O)N[C@H]1CCC(=O)NC1=O`, in [1], the inhibition entry is “inactive”. Moreover, the “growth inhibition (GI)” value in [2] is “inactive”.

For the compound `CCCC(=O)CC(=O)C1=C(O)COC1=O`, the inhibition entry in [1] is “inactive”. The “growth inhibition (GI)” value in series [2] was “inactive”.

`CCCCCCCCOC(=O)CC(=O)N[C@H]1CCOC1=O`: the inhibition entry in series [1] was “inactive”. In addition, in series [2], the “growth inhibition (GI)” value was “inactive”.

Turning to `CCCCCCCCCC(=O)CC(=O)N[C@H]1CCNC1=O`, the inhibition result in series [1] was “inactive”. Moreover, the “growth inhibition (GI)” value in [2] was “inactive”.

Consider `CCCCCCCCCC(=O)CC(=O)Nc1nccs1`, for which the inhibition entry in series [1] is “inactive”. The “growth inhibition (GI)” value in [2] is “inactive”.

Turning to `CCCCC/C=C/CCC(=O)CC(=O)N[C@H]1CCOC1=O`, in series [1], the inhibition entry was “inactive”. For the same compound, the “growth inhibition (GI)” value in series [2] was “inactive”.

For the compound `CCCCCCCCCC(=O)CC(N)=O`, in [1], the inhibition entry is “inactive”. Further, in series [2], the “growth inhibition (GI)” value was “inactive”.

Take `CCCCCCCCCCCCCCCC(=O)C1=C(O)COC1=O`: the IC50 in [3] was 13 µM. Further, the “growth inhibition (GI)” value in [2] was “inactive”.

`CCCCCCCCCCCC(=O)N[C@H]1CCOC1=O`: the inhibition entry in series [1] is “inactive”. Also, the “growth inhibition (GI)” value in series [2] was “inactive”.

Consider `CCCCCCCCCC(=O)C1=C(O)COC1=O`, for which, in series [3], the IC50 came out at 21 µM. Further, the MIC in [5] was 50 µM (≈ 12.7 µg/mL). For the same compound, the Activity result in [7] is recorded as “Not Active”.

As to `CCCCCCCCCC(=O)CC(=O)N[C@H]1CCSC1=O`, the inhibition result in [1] is “inactive”. Further, in [2], the “growth inhibition (GI)” value is “inactive”.

Turning to `O=C(CCCC1CCCCC1)CC(=O)N[C@H]1CCOC1=O`, in [1], the inhibition entry is “inactive”. For the same compound, in series [2], the “growth inhibition (GI)” value was “inactive”.
